Published values pooled from the literature.
Lines come from different studies, so protocols differ.
Medium: plasma

| SMILES | species | route | dose | notes | Tmax |
| --- | --- | --- | --- | --- | --- |
| CC(=O)CC(=O)C1CC(C)C(=O)C1=O (centres unmarked) | male Sprague-Dawley rat | intravenous | 20 mg/kg | – | 6.6 min |
| Nc1ccc(/C=C/C(=O)NCc2cc3cc(-c4ccc(C(=O)N5CCC(F)(F)CC5)cc4)cc(-c4ccc(F)cc4)c3o2)cn1 | rat | oral | 3 mg/kg | – | 240 min |
| O=c1cc(-c2ccc(O)c(O)c2)oc2cc(O)cc(O)c12 | male Sprague-Dawley rat | oral | 30 mg/kg | – | 30 min |
| CC1(CN)CCN(c2cnc3c(Sc4ccncc4Cl)n[nH]c3n2)CC1 | male Sprague-Dawley rat | oral | 10 mg/kg | – | 4.98 min |
| O=C(C=Cc1ccccc1)Nc1cc(-c2ccnc(N3CCC(O)CC3)c2)ccn1 | female Sprague-Dawley rat | oral | 50 mg/kg | – | 30 min |
| CN1Cc2c(N)cccc2C(=O)N1C1CCC(=O)NC1=O (centres unmarked) | male Sprague-Dawley rat | oral | 3 mg/kg | – | ~18 min |
| O=C1CC[C@H](N2Cc3cc(N4CCN(CC5CCN(c6ccc([C@@H]7c8ccc(O)cc8CC[C@@H]7c7ccccc7)cc6)CC5)CC4)ccc3C2=O)C(=O)N1 | male Sprague-Dawley rat | oral | 20 mg/kg | fasted | 200 min |
| Cc1c(C(=O)O)ccc2c3n(nc12)[C@@H]1[C@H](C3)N(CC2CC2)[C@@]2(C(=O)Nc3cc(Cl)ccc32)[C@H]1c1cccc(Cl)c1F | male rat | oral | 2 mg/kg | – | 78 min |
| C[C@H]1[C@@H](O)O[C@@H]2O[C@@]3(C)CC[C@H]4[C@H](C)CC[C@@H]1[C@@]24OO3 | Sprague-Dawley rat | oral | 10 mg/kg | – | 27 min |
| N#C[C@@]12C[C@@H]1[C@@H](n1cnc3c(N[C@@H](C4CCC4)C4CC4)nc(I)nc31)[C@H](O)[C@@H]2O | male Wistar rat | oral | 3 mg/kg | – | 120 min |
| CC(=Nc1ccc(N=Cc2cnccn2)cc1)N(C)C | male Sprague-Dawley rat | oral | 200 mg/kg | single dose | ≤ 5 min |
